Data set [1] relates to plasmid (pBR322) DNA. Put plainly: Electrophoresis mobility shift assay with plasmid DNA. It counts as binding. Conditions: metal/DNAbp ratios 0.25-2.0; 37 °C, 20 h. A digest of the protocol: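 Supercoiled pBR322 (20 μg/mL) in 5 mM Tris/HCl, 50 mM NaClO4, pH 7.39, incubated with test compound at […] metal complex:DNAbp ratios for 20 h at 37 °C in the dark. Untreated DNA and cisplatin-DNA were the controls. Samples were run on 1% agarose in TAE for 1.5 h at 80 V and stained with GelRed for 30 min. Read-out: ratio at which the two plasmid forms coalesce.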

Data set [2] has as its system A2780cisR (cisplatin resistant variant of A2780). Conditions: read-out: IC50 A2780cisR; cisplatin dissolved in H2O; ref [18]; cited from earlier work.
Data set [3] deals with human breast cancer cell line MCF7. Conditions: read-out: IC50 MCF7; cisplatin dissolved in H2O; ref [18]; cited from earlier work.
For data set [4], the system named is human ovarian cancer A2780 cell line. To be noted: read-out: IC50 A2780; cisplatin dissolved in H2O; ref [18]; cited from earlier work.
The test system of data set [5] is non-tumorigenic human embryonic kidney cells HEK293T. Conditions: read-out: IC50 HEK-293T; cisplatin dissolved in H2O; ref [18]; cited from earlier work.
Data set [6] in a line: Stability in solution by 31P{1H} NMR in deuterated solvents. It counts as physicochemical.

On to `N.N.[Cl][Pt][Cl]` [cisplatin], for which, in data set [1], the “effect on electrophoretic mobility of pBR322 plasmid forms” value was “decrease in mobility of the CCC form and an increase in mobility of the OC form”. Moreover, the half-maximal inhibitory concentration (IC50) – broadly, the point on the concentration scale where inhibition reaches its midpoint – in data set [2] is 35 ± 7 µM; in data set [3] it was 20 ± 3 µM; in data set [4] it was 1.9 ± 0.6 µM; in data set [5], 11 ± 2.9 µM.

Take “[{Cp-P(Ph2)=NH-Ph}2Fe](AuCl4)2 [compound 4]”: in data set [6], the “half-life in d6-DMSO solution” value is given as “weeks”.

Values taken from publication PMC3880617 (Journal of medicinal chemistry, 2013).
